Experimental data taken from ChEMBL document CHEMBL2429829, “Inhibitors of the aminoglycoside 6'-N-acetyltransferase type Ib [AAC(6')-Ib] identified by in silico molecular docking” (Bioorg Med Chem Lett, 2013).

Experiment: Inhibition of aminoglycoside 6'-N-acetyltransferase Ib (unknown origin)-mediated acetylation expressed in Escherichia coli using 5 to 72 uM acetyl CoA and 25 uM kanamycin A as substrate preincubated for 10 mins followed by enzyme addition by spectrophotometric analysis
How it was run: (§1)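 Enzyme partially purified on DEAE from arabinose-induced E. coli, in 20 mM Tris pH 7.5 with 0.2 mM DTNB and 10% DMSO. Inhibitor at a range of concentrations, acetyl CoA 5–72 μM, kanamycin A 25 μM. 10 min room-temperature preincubation before enzyme. CoA-SH release read at 412 nm. Ki from initial velocities by nonlinear regression, in triplicate.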

Structure (SMILES) | Ki
Cc1ccc(N2C(=O)NC(=O)/C(=C\c3ccccc3OCc3ccc(C(=O)O)cc3)C2=O)cc1C | 297 µM
O=C1NC(=O)N(c2ccc(O)cc2)C(=O)/C1=C/c1ccccc1OCc1ccc(C(=O)O)cc1 | 292 µM
O=C1NC(=O)N(c2ccc(Cl)cc2)C(=O)/C1=C\c1ccco1 | 74 µM

Experiment: Inhibition of aminoglycoside 6'-N-acetyltransferase Ib (unknown origin)-mediated acetylation expressed in Escherichia coli using kanamycin A and acetyl CoA as substrate at 100 uM preincubated for 10 mins followed by enzyme addition by spectrophotometric analysis relative to control
How it was run: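 Enzyme: thioredoxin-fused AAC(6′)-Ib, arabinose-induced in E. coli, partially purified by DEAE ion exchange. Reaction: 20 mM Tris pH 7.5, 0.2 mM DTNB, 50 μM acetyl CoA, 18 μM kanamycin A, compound at 100 μM in 10% DMSO. Mix held 10 min at room temperature before enzyme added. CoA–SH release read at 412 nm. Percent inhibition from initial velocities versus no-compound reactions; mean of three experiments.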

Structure (SMILES) | inhibition
O=C(c1cc(-c2ccccc2Cl)nc2ccccc12)N1CCN(Cc2ccc3c(c2)OCO3)CC1 | 0%
COc1ccc(F)cc1C(=O)C1CCCN(C(=O)c2ccc(Cn3cnnn3)cc2)C1 (configuration not stated) | 0%
Cc1ccc2nc(C)cc(C(=O)OCC(=O)c3ccc(-c4ccccc4)cc3)c2c1 | 0%
Cc1ccc(N2C(=O)NC(=O)/C(=C\c3ccccc3OCc3ccc(C(=O)O)cc3)C2=O)cc1C | 27%
Cc1cccc(C)c1NC(=O)COc1ccc2c3c(c(=O)oc2c1)CCCCC3 | 0%
COc1cccc(Nc2nc(C3(C)CC4(CC(C)OC4=O)C(=O)O3)cs2)c1 (configuration not stated) | 0%
Cc1ccc2nc(-c3ccc(Cl)c(NC(=S)NC(=O)c4ccccc4C)c3)oc2c1 | 0%
N#Cc1cccc(Oc2ccc(-c3nc4ccccc4nc3-c3ccccc3)cc2)c1C#N | 0%
O=C1c2cccc3cccc(c23)C(=O)N1CCCc1nc2sc3c(c2c(=O)[nH]1)CCCC3 | 0%
Cc1ccc(S(=O)(=O)Nc2cc3c(c4ccccc24)O[C@]2(C3)N(C)c3ccccc3C2(C)C)c(C)c1 | 0%
O=C(NC1CCCc2c1cnn2-c1ccccc1F)c1ccc(-n2ccnc2)cc1 (configuration not stated) | 15%
O=C1NC(=S)N(c2ccccc2)C(=O)/C1=C/c1ccc(OCc2ccccc2)cc1 | 0%
O=C(Nc1ccc(Oc2cccnc2)cc1)[C@@H]1CCCCN1Cc1ccc2c(c1)CCO2 | 0%
Cc1ccc(-c2nnn(CC(=O)Nc3ccc4c(c3)OCCO4)n2)cc1 | 0%
O=C(NC(=S)Nc1nc(-c2cccc3ccccc23)cs1)c1ccc2c(c1)OCCO2 | 0%
Cc1ccc(S(=O)(=O)Nc2c3ccccc3c(O)c3c4c(oc23)CC(C)(C)CC4=O)cc1 | 0%
S=C(N/N=C1/CCCc2c1[nH]c1ccc(C3CCCCC3)cc21)Nc1ccccc1 | 0%
Cc1ccc(N2C(=O)NC(=O)/C(=C\c3ccc(-c4ccccc4C(=O)O)o3)C2=O)cc1 | 0%
CCc1ccc(-c2nc3ccccc3c(C(=O)Nc3ccc(C(=O)N4CCCC4)cc3)c2C)cc1 | 0%
O=C1C[C@H](c2ccc3cccc(O)c3n2)c2ccc(N3CCOC3=O)cc2N1 | 0%
O=C1NC(=O)N(c2ccc(O)cc2)C(=O)/C1=C/c1ccccc1OCc1ccc(C(=O)O)cc1 | 30%

Structure (SMILES) | inhibition
O=C1C(=Cc2ccco2)C(=O)N(c2ccccc2)C(=S)N1c1ccccc1 | 0%
O=C1NC(=O)N(c2ccc(Cl)cc2)C(=O)/C1=C\c1ccco1 | 60%
CC(C)(C)NC(=O)c1cccc(NC(=O)c2ccc3c(c2)C(=O)N(Cc2ccncc2)C3=O)c1 | 0%
COc1cc(/C=C2\C(=O)NC(=S)N(c3ccccc3)C2=O)ccc1OCc1ccc(C(=O)O)cc1 | 0%
CC(C)(NC(=O)CCn1ccc(=O)[nH]c1=O)c1cccc2ccccc12 | 0%
O=C1C(=Cc2ccc(-c3ccccc3[N+](=O)[O-])o2)C(=O)N(c2ccccc2)C(=S)N1c1ccccc1 | 0%
O=C1NC(=O)N(c2ccc3c(c2)OCO3)C(=O)/C1=C/c1ccc(-c2ccc(F)cc2)o1 | 0%
Cc1nc(N/N=C/c2ccc(OC(=O)c3cccnc3)cc2)c2c3c(sc2n1)CCCC3 | 0%
Cn1c(COc2nnc(-c3ccccc3)c3ccccc23)nc2ccccc21 | 0%
Cc1cc(C)c2nc(Nc3nc(C)cc(-c4ccccc4)n3)nc(C)c2c1 | 0%
Cc1ccc(-c2csc(NC(=S)NC(=O)c3ccccc3Br)n2)cc1 | 0%
O=C(c1ccc2nc(C3CC3)oc2c1)N1CCC(CCc2ccccc2)CC1 | 0%
Cn1c(SCC(=O)Nc2cccc3ccccc23)nnc1-c1ccc(F)cc1 | 0%
O=C1NC(=O)N(c2ccc(F)cc2)C(=O)/C1=C/c1cc(Cl)ccc1OCc1ccc(C(=O)O)cc1 | 0%
O=c1oc2ccc(Br)cc2cc1C1=Nn2c(nc3ccccc3c2=O)SC1 | 0%
c1ccc2oc(-c3nn4c(-c5ccncc5)nnc4s3)cc2c1 | 0%
O=C1NCCN(Cc2cccc(F)c2F)[C@H]1CC(=O)N1CCc2c([nH]c3ccccc23)C1 | 0%
CCc1cc(Br)ccc1N1C(=O)[C@H]2C3c4ccccc4C(c4ccccc43)[C@@H]2C1=O | 0%
Cc1ccccc1Nc1nnc(-c2ccc(C(=O)NCCO)cc2)c2ccccc12 | 0%
Cc1ncc(CNC2CCCc3nc(-c4ccccc4)ncc32)n1C (configuration not stated) | 0%
O=C(c1cccc([N+](=O)[O-])c1)c1ccc2c(c1)C(=O)N(c1cccc(-c3nc4ccccc4o3)c1)C2=O | 0%

Structure (SMILES) | inhibition
O=C(CSc1nc2ccccc2c(=O)n1Cc1ccccc1)c1cc2ccccc2o1 | 0%
O=C(c1ccc2c3c(cccc13)CC2)[C@H]1CCCN(C(=O)c2cn3ccccc3n2)C1 | 0%
Cc1ccc(N2C(=O)C[C@@H](N3CCN(c4nc5ccccc5s4)CC3)C2=O)c(C)c1 | 0%
Cc1cccc(C)c1NC(=O)C(Cc1c[nH]c2ccccc12)NC(=O)Oc1ccccc1 (configuration not stated) | 0%
Cc1ccc(C(=O)O)cc1NC(=S)NC(=O)c1cccc2c(Br)cccc12 | 0%
O=C1[C@@H]2[C@H](C(=O)N1/N=C/c1ccccc1OCc1ccc(Cl)cc1)[C@@H]1C=C[C@H]2C1 | 12%
O=C(Nc1ccccc1N1CCCCC1)c1cccc(-c2cc3ccccc3oc2=O)c1 | 0%
O=C(Nc1ccc2c(c1)C(=O)c1ccccc1C2=O)c1cccc([N+](=O)[O-])c1 | 0%
O=C(CSc1nnnn1-c1ccccc1)Nc1ccc(-c2ccc([N+](=O)[O-])cc2)cc1 | 0%
Cc1ccc(NC(=O)COc2ccc3c4c(c(=O)oc3c2)CCCCC4)cc1 | 0%
Cc1ccnc(Nc2nc(-c3ccc4ccccc4c3)cs2)c1 | 0%
Brc1ccc2nc(Nc3cccc4ccccc34)nc(-c3ccccc3)c2c1 | 0%
O=C1NC(=O)N(c2ccccc2)C(=O)/C1=C/c1cc(Cl)ccc1OCc1ccc(C(=O)O)cc1 | 0%
Cc1ccc2nc(NC(=S)NC(=O)c3oc4ccccc4c3C)sc2c1 | 0%
COC(=O)c1ccc(N2C(=O)NC(=O)/C(=C\c3ccccc3OCc3ccc(C(=O)O)cc3)C2=O)cc1 | 0%
O=C(Nc1nccs1)c1cccc(N2C(=O)c3cccc4c([N+](=O)[O-])ccc(c34)C2=O)c1 | 0%
CC[C@H](C1=NN2C(=N)/C(=C\c3ccc(-c4cccc(C(=O)O)c4)o3)C(=O)N=C2S1)c1ccccc1 | 0%
Cc1nn(Cc2ccc(F)cc2)c(C)c1NC(=O)c1cc(-c2ccc(F)cc2)on1 | 0%
O=C1C(=Cc2ccc(-c3ccccc3Cl)o2)C(=O)N(c2ccccc2)C(=S)N1c1ccccc1 | 0%
CN1C(=O)c2ccc(NC(=O)[C@H]3CC(=O)N(c4ccccc4)C3)cc2C1=O | 0%
O=C(NCc1ccc(-c2nc3ccccc3o2)cc1)c1cccc(-c2cc3ccccc3oc2=O)c1 | 0%

Structure (SMILES) | inhibition
Cc1ccc2nc(N3C(=O)c4cccc5cccc(c45)C3=O)sc2c1 | 0%
O=C(O)c1ccc2c(c1Nc1cccc3c1C(=O)c1ccccc1C3=O)C(=O)c1ccccc1C2=O | 0%
O=C1C(=Cc2ccco2)C(=O)N(c2ccccc2)C(=O)N1c1ccccc1 | 0%
O=C1C(=Cc2ccc(-c3ccc(Cl)cc3[N+](=O)[O-])o2)C(=O)N(c2ccccc2)C(=S)N1c1ccccc1 | 0%
NC(=O)c1c(NC(=O)c2cc(-c3ccc4c(c3)OCO4)nc3ccccc23)sc2c1CCCCCC2 | 0%
Cc1ccc(-c2cc(C(=O)NCc3ccc(S(N)(=O)=O)cc3)c3ccccc3n2)cc1C | 0%
O=C(/C=C/c1cccc2ccccc12)N1CCN(CCN2C(=O)c3cccc4cccc(c34)C2=O)CC1 | 0%
O=C(c1ccc(N2CCCCC2)cc1)N1CCC2c3ccccc3NC2[C@@H]1c1ccccn1 (some centres not stated) | 0%
Cc1c(O)cccc1C(=O)N1CCC[C@@H]1c1nc(-c2ccccc2)no1 | 0%
Cc1ccc(NC(=O)c2ccccc2N2C(=O)[C@@H]3[C@@H]4C=C[C@@H]([C@H]5C[C@@H]45)[C@@H]3C2=O)cc1C | 0%
O=C(Nc1ccccc1)c1ccccc1/N=C/c1ccc(/C=N/c2ccccc2C(=O)Nc2ccccc2)cc1 | 0%
O=C(NC(=S)Nc1ccc2c3c(oc2c1)CCCC3)c1ccc2c(c1)OCO2 | 0%
O=C(OCc1ccc(S(=O)(=O)c2ccccc2)cc1)c1ccc2c(c1)-c1ccccc1C2=O | 0%
Cc1ccc(C(=O)COc2cccc(N3C(=O)[C@@H]4[C@H]5CC[C@H](C5)[C@@H]4C3=O)c2)cc1C | 0%
Cc1c(C(=O)Nc2ccc3c(c2)Cc2ccccc2-3)cccc1[N+](=O)[O-] | 0%
O=c1[nH]c(-c2cccc(OCc3ccccc3)c2)nc2sc3c(c12)CCCC3 | 0%
O=C(c1cc(-c2ccc3c(c2)OCO3)nc2ccccc12)N1CCN(c2ccccc2F)CC1 | 0%
Cc1ccc2c(c1)CCCN2C(=O)c1cc(-c2ccc3c(c2)OCO3)nc2ccccc12 | 10%

Experiment: Inhibition of aminoglycoside 6'-N-acetyltransferase Ib (unknown origin)-mediated acetylation expressed in Escherichia coli using 3 to 18 uM kanamycin A and 100 uM acetyl CoA as substrate preincubated for 10 mins followed by enzyme addition by spectrophotometric analysis
How it was run: as §1, with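 “concentrations, kanamycin A 3–18 μM,” for “concentrations,”, “100” for “5–72 μM, kanamycin A 25”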

Structure (SMILES) | Ki
Cc1ccc(N2C(=O)NC(=O)/C(=C\c3ccccc3OCc3ccc(C(=O)O)cc3)C2=O)cc1C | 155 µM
O=C1NC(=O)N(c2ccc(O)cc2)C(=O)/C1=C/c1ccccc1OCc1ccc(C(=O)O)cc1 | 129 µM
O=C1NC(=O)N(c2ccc(Cl)cc2)C(=O)/C1=C\c1ccco1 | 33 µM
